In general, IC50 refers to the point on the concentration scale where inhibition reaches its midpoint. The term inhibition denotes how much of the control response was suppressed.

This note sets out measurements from ChEMBL document CHEMBL1127642, “Potent, selective, and systemically-available inhibitors of acyl-coenzyme A:cholesterol acyl transferase (ACAT)” (J Med Chem, 1994).

Active and inactive are the calls of the source. The calls are words filed in the database; no cut-off is given here.

The target of test [1] is T1, Sterol O-acyltransferase 1 (Rattus norvegicus, UniProt O70536).
T1 sequence (O70536 whole entry): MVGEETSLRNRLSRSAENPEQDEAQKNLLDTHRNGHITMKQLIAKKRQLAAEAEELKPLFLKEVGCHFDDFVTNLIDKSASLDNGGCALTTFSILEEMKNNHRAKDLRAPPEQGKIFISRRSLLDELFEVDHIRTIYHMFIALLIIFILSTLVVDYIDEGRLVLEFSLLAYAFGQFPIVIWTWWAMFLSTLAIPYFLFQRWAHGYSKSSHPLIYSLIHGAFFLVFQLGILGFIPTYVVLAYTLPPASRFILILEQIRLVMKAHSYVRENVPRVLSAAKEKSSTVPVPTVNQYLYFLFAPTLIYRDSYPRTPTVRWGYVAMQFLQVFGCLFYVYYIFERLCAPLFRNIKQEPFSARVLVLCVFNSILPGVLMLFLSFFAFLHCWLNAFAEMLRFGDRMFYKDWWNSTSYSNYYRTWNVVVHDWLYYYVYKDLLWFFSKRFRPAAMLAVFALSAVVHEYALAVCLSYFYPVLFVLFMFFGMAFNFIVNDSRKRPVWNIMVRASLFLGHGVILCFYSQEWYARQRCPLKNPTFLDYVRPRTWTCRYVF
As to the kind of experiment: In vitro potency was determined using Acyl coenzyme A:cholesterol acyltransferase in liver microsomes from rats. Also on record: species or system Microsome. The procedure, abridged:
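Enzyme source was liver microsomes prepared from chow-fed Sprague-Dawley rats, assayed for ACAT activity by the Billheimer method. IC50 was determined.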

Another test deals with Cricetinae gen. sp. The test is described as follows: Effects on cholesterol absorption in hamsters. The class given is functional, organism-based. The note with it: Cricetulus griseus. The procedure, abridged: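 Cholesterol-fed hamsters received radiolabeled cholesterol in a liquid diet together with the drug, and untreated controls were included. Animals were sacrificed 24 h later. Absorption inhibition was estimated from plasma and liver radioactivity relative to controls. Dose-response studies gave ED50, and chow-fed hamsters were also tested.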

The nature of test [2]: Dose required for 50 percent inhibition of rat Pancreatic cholesterol esterase in vitro No effect at 300 uM.
A short description of test [3]: Dose required for 50 percent inhibition of lecithin cholesterol acyl transferase in vitro in rats at 300 uM; No effect.
For another test, the system named is Oryctolagus cuniculus. As to the kind of experiment: Evaluation for the plasma cholesterol lowering in rabbits at the dose 5 mg/kg. The class given is functional, organism-based. Also on record: dose 5 mg/kg. An outline of the steps: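 Cholesterol-fed New Zealand White rabbits: diet with 0.4% cholesterol and 5% peanut oil for 4 weeks, drug given over the final 3 weeks at a single dose of 5 mg/kg. Read-out is total plasma cholesterol (mg/dL) against untreated controls, mean ± standard deviation, n = 5 per group.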

Test [4] concerns the target T2, Bile salt-activated lipase (Bos taurus) (UniProt P30122).
T2 sequence (whole entry): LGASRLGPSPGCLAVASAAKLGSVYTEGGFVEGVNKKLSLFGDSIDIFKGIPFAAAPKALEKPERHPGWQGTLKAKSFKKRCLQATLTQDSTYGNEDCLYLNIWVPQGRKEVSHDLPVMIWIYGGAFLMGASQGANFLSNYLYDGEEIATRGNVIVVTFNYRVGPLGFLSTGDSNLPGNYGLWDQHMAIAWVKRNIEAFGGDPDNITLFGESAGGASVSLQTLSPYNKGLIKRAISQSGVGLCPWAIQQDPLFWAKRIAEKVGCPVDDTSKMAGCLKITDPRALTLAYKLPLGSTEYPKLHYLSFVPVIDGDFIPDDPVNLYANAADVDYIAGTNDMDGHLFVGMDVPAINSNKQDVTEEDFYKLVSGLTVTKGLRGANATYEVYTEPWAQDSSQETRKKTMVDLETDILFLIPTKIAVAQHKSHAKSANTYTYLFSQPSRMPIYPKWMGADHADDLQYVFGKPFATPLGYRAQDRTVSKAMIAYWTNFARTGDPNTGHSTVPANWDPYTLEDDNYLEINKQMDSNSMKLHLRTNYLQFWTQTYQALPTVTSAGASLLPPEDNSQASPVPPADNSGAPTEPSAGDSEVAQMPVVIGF
As to the kind of experiment: Dose required for 50 percent inhibition of Pancreatic cholesterol esterase in vitro in rats at 300 uM; No effect.

The target in test [5] is T3, Sterol O-acyltransferase 1 (Rattus norvegicus) (UniProt O70536).
T3 sequence (whole entry): T1 sequence (O70536 whole entry)
The note with it: 0.135 uM.

The nature of test [6]: Dose required for 50 percent inhibition of lecithin cholesterol acyl transferase in vitro in rats at 30 uM; No effect.
The target of test [7] is T4, 3-hydroxy-3-methylglutaryl-coenzyme A reductase (Rattus norvegicus) (UniProt P51639).
T4 sequence (whole entry): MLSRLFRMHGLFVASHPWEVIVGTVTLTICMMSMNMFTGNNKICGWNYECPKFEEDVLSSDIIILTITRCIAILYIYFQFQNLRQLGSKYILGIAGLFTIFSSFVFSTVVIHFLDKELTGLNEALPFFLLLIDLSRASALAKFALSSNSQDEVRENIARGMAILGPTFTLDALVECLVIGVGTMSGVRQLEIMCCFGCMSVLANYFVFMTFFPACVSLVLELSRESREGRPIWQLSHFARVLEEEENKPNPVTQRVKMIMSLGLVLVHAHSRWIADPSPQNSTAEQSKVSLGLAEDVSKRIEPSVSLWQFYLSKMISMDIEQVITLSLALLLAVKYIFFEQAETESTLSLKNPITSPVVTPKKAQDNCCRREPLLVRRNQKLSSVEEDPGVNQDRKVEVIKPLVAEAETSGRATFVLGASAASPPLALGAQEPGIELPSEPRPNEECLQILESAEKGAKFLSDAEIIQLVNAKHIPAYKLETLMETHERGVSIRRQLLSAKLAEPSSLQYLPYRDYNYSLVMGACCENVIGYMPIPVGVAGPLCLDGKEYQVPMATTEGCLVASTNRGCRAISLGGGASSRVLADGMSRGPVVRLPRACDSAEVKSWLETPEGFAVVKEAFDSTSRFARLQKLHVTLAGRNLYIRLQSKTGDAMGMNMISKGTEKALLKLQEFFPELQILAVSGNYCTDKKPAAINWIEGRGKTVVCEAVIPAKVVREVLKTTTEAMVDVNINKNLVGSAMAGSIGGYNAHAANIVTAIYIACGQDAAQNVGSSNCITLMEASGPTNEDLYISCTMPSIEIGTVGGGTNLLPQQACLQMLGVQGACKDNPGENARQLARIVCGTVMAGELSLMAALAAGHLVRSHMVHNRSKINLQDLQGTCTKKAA
The test is described as follows: Dose required for 50 percent inhibition of 3-Hydroxy-3-methylglutaryl coenzyme A reductase in vitro in rats at 100 uM; No effect.

Compound `CCCCCCCC[C@@H](SCCCCCC)C(=O)Nc1c(SC)ccc2ncccc12` registered a 50% inhibitory concentration (IC50) in [1] of 750 nM.
Compound `CCCCCCCC[C@H](SCCCCCC)C(=O)Nc1c(SC)cc(C)nc1SC` yielded an Absorption in the test with Cricetinae gen. sp. of 0.009 mg/kg. The same compound returned a half-maximal inhibitory concentration (IC50) in test [1] of 22 nM. Further, the inhibition entry in test [2], in [3] and in [4] was “inactive” in each case. The Level with Oryctolagus cuniculus was 98 mg/dL.
On to `CCCCCCCCC(SCCCCCC)C(=O)Nc1c(SC)cc(C)nc1SC` (single isomer, unassigned), for which the IC50 in [1] came to 160 nM.
In test [5], `CCCCCCCC[C@H](SCCCCCC)C(=O)Nc1c(SC)ccc2ncccc12` showed an inhibition of 50%. Also, the Absorption in the test on Cricetinae gen. sp. was 0.24 mg/kg. The compound further yielded an IC50 in test [1] of 135 nM. Besides, the inhibition result in test [6] and in test [7] was “inactive” throughout. Moreover, the Level in the test with Oryctolagus cuniculus was determined as 123 mg/dL.
